pIC50, pKi: −log10 of the molar value. Bounds are passed on as bounds.

Experimental findings from ChEMBL document CHEMBL4823330, “Piperazinyl Bicyclic Derivatives as Selective Ligands of the α2δ-1 Subunit of Voltage-Gated Calcium Channels” (ACS Med Chem Lett, 2021) are described below.

Series [1] is described as follows: Efflux ratio of permeability in human Caco2 cells. The series is classed as ADME, cell-based. Conditions: Caco-2. A general note: Passage across Caco-2 layers is used to estimate intestinal permeability.
Series [2] deals with Voltage-gated inwardly rectifying potassium channel KCNH2 (Homo sapiens, UniProt Q12809). Briefly: Inhibition of human ERG.
Chain of Voltage-gated inwardly rectifying potassium channel KCNH2 (Q12809 whole entry, canonical isoform): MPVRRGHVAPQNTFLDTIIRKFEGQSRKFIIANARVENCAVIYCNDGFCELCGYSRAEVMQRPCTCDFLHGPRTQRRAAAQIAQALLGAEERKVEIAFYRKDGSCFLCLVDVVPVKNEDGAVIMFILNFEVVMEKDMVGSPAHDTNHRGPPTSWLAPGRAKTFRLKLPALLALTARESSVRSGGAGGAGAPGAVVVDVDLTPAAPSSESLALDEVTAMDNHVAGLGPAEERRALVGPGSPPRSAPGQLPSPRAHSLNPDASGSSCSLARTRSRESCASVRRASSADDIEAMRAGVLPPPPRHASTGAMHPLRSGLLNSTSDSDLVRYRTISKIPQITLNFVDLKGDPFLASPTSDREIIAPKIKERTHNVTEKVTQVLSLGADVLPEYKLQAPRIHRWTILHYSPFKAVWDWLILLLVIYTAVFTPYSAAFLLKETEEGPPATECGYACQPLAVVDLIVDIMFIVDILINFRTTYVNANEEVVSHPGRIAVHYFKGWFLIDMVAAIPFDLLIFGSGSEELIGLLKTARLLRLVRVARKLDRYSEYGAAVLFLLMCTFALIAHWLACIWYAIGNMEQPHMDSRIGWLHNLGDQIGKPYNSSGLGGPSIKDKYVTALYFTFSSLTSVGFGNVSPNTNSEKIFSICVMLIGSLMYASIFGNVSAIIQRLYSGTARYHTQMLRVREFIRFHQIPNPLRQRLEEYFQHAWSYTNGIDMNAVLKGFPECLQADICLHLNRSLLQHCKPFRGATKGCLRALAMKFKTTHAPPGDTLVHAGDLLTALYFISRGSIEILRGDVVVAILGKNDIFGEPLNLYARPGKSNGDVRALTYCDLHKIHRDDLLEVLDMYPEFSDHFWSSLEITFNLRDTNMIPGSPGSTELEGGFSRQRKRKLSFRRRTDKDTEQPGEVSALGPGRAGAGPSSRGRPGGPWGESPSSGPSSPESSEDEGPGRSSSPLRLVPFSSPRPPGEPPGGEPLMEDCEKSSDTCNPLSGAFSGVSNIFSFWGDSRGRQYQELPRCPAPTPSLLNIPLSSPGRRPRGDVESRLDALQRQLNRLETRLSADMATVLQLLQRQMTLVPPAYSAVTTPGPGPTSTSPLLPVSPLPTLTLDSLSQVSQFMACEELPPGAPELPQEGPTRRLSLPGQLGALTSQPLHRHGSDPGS
Series [3] addresses CYP2C9 (Homo sapiens, UniProt P11712). Briefly: Inhibition of CYP2C9 (unknown origin) at 1 uM relative to control. It is filed as ADME. A digest of the protocol: (§1)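 Recombinant human CYP isoforms (1A2, 2C9, 2C19, 2D6) were each tested with compound at 1 μM. Read-out is percent inhibition.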
Series [4] in a line: Cmax in CD1 mouse at 20 mg/kg, ip measured upto 24 hrs by UPLC-MS/MS analysis. The series is classed as ADME, organism-based. Further details: route intraperitoneal, dose 20 mg/kg, time <=24. Conditions: in vivo. The method, boiled down:
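Male CD1 mice given a single ip dose of 20 mg/kg. Cmax was taken from the plasma concentration profile.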

Series [5] concerns the target CYP2C19 (Homo sapiens, UniProt P33261). Briefly: Inhibition of CYP2C19 (unknown origin) at 1 uM relative to control. The series is classed as ADME. The method, boiled down:
as §1

Series [6] is described as follows: Metabolic stability in rat liver microsomes assessed as intrinsic clearance per mg protein at 1 uM measured upto 60 mins in presence of NADPH generating system by UPLC-MS/MS analysis. It is filed as ADME, Microsome. Conditions: read-out: CLH. A general note: Liver microsomes are a subcellular fraction often used to study metabolism.
Series [7] can be described thus: Permeability of compound in human Caco2 cells. The series is classed as ADME, cell-based. The note with it: Caco-2, read-out: permeability.
Series [8] concerns the target CYP3A4 (Homo sapiens, UniProt P08684). Briefly: Inhibition of recombinant CYP3A4 (unknown origin) using BFC as substrate at 1 uM measured after 30 mins in presence of NADPH generating system by fluorescence assay relative to control. It is filed as ADME. The note with it: recombinant CYP3A4, probe BFC. The method, boiled down: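 Recombinant human CYP3A4 incubated with test compound at 1 μM. 7-Benzyloxy-4-trifluoromethylcoumarin (BFC) was the probe substrate, with fluorescence read-out, reported as percent inhibition.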

Series [9] is described as follows: Metabolic stability in human liver microsomes assessed as intrinsic clearance per mg protein at 1 uM measured upto 60 mins in presence of NADPH generating system by UPLC-MS/MS analysis. It is filed as ADME, Microsome. The note with it: read-out: CLH.
Series [10] concerns the target Voltage-dependent calcium channel subunit alpha-2/delta-1 (Homo sapiens, UniProt P54289). Briefly: Displacement of [3H]-gabapentin from human Cav alpha2delta1 expressed in CHO-K1 cell membranes incubated for 60 mins by scintillation counting method. Further details: species or system Membrane. The method, boiled down: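 Radioligand binding with [3H]-gabapentin on α2δ-1-enriched membranes from CHO-K1 cells expressing human Cav2.2/β3/α2δ1. Compounds were first screened at 10 μM. Ki was calculated for those giving more than 50% inhibition. Values are mean ± SD of two determinations.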

Series [11] is described as follows: Lipophilicity, logP of compound. It is filed as physicochemical. The note with it: octanol/water.
Series [12] can be described thus: AUC(0 to t) in CD1 mouse at 20 mg/kg, ip measured upto 24 hrs by UPLC-MS/MS analysis. The series is classed as ADME, organism-based. Set-up: route intraperitoneal, dose 20 mg/kg, time <=24. Conditions: in vivo.
Series [13] can be described thus: Metabolic stability in mouse liver microsomes assessed as intrinsic clearance per mg protein at 1 uM measured upto 60 mins in presence of NADPH generating system by UPLC-MS/MS analysis. The series is classed as ADME, Microsome. The note with it: read-out: CLH.
Series [14] is described as follows: Induction of motor coordination impairment in CD1 mouse assessed as latency to fall at 20 mg/kg, ip measured upto 180 mins by rotarod test. It is filed as organism-based. Conditions: in vivo, 3 h. The method, boiled down:
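Mice were dosed at 20 mg/kg ip, with vehicle and pregabalin groups run in the same paradigm. Latency to fall from the elevated rotating drum was recorded at 30, 120 and 180 min after administration.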
For orientation: In the rotarod test animals must keep their balance on a rotating rod.

Series [15] is described as follows: Lipophilicity, logD of compound at pH 7.4. The note with it: buffer. The series is classed as physicochemical.
In series [16] the test system is Mus musculus. Briefly: Analgesic activity in CD1 mouse model of capsaicin-induced mechanical hypersensitivity assessed as reduction in mechanical hypersensitivity at 20 mg/kg, ip administered 30 mins prior to capsaicin stimulation and measured after 15 mins. The series is classed as functional. The note with it: time 45 min, 0.75 h. Set-up: scale not given: the % may be the effect or the level left. The method, boiled down: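 Male CD1 mice, 8–12 per group, given 20 mg/kg ip alongside vehicle and pregabalin comparator groups. Capsaicin test read out as percentage reduction in capsaicin-induced mechanical hypersensitivity.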

The target of series [17] is CYP2D6 (Homo sapiens, UniProt P10635). Briefly: Inhibition of CYP2D6 (unknown origin) at 1 uM relative to control. The series is classed as ADME. A digest of the protocol:
as §1

The target in series [18] is CYP1A2 (Homo sapiens, UniProt P05177). Briefly: Inhibition of CYP1A2 (unknown origin) at 1 uM relative to control. The series is classed as ADME. A digest of the protocol:
as §1

Chain of CYP1A2 (P05177 whole entry): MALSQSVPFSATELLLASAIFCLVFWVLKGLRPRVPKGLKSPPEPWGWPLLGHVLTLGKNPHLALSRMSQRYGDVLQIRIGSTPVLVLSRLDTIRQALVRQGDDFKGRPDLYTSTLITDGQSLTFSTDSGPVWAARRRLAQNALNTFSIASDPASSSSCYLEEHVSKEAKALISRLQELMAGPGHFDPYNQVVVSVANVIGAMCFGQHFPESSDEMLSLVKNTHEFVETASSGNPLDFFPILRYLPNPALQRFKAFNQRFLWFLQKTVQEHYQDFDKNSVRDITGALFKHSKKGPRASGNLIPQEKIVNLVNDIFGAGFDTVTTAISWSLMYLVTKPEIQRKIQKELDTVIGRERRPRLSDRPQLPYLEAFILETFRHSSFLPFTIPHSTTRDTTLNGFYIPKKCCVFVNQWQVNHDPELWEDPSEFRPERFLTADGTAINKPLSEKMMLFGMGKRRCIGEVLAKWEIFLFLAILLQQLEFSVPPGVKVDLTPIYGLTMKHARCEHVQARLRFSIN
Chain of CYP2C19 (P33261 whole entry): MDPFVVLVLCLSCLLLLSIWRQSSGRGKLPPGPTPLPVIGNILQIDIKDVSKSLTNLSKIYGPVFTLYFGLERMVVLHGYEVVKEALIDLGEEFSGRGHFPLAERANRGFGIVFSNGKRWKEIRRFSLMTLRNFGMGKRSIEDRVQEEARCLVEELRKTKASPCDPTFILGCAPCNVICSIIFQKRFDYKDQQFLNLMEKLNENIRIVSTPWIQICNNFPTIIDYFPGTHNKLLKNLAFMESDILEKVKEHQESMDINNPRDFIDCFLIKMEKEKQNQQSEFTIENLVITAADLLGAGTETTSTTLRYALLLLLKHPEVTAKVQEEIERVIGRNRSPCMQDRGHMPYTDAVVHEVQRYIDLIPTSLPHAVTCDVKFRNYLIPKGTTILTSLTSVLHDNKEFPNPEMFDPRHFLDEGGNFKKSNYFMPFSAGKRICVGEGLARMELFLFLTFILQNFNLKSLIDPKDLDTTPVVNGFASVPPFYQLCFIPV
Chain of Voltage-dependent calcium channel subunit alpha-2/delta-1 (P54289 25-956 limits assumed): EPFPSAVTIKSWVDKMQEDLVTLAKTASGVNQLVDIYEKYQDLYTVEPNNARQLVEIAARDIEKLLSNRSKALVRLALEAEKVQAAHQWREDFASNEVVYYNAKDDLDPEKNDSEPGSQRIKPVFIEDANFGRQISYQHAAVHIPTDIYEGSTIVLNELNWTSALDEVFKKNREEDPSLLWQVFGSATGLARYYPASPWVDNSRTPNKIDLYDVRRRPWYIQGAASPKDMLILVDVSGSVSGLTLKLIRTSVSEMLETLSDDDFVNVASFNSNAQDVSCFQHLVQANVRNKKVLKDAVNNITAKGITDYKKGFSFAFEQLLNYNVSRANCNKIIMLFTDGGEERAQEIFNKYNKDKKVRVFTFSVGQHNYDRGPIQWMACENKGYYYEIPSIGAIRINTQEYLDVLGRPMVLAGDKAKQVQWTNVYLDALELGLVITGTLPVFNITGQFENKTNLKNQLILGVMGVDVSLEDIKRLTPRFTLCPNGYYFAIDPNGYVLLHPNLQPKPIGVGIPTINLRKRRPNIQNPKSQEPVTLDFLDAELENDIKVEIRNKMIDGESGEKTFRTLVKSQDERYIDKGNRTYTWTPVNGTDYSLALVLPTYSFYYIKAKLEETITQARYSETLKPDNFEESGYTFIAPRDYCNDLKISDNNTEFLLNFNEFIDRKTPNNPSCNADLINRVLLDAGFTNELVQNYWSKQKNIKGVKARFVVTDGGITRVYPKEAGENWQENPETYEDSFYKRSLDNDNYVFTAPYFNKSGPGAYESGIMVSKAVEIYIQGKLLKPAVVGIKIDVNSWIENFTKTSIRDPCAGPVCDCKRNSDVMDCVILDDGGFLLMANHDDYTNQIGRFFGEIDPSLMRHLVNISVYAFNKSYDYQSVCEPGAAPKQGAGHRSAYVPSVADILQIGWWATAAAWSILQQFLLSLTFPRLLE
Chain of Voltage-dependent calcium channel subunit alpha-2/delta-1 (P54289 957-1103 limits assumed): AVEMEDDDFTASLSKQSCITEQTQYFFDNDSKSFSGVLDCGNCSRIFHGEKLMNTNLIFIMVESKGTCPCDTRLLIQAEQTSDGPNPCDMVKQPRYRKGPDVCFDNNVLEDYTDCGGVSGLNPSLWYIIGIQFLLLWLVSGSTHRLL
Chain of CYP2D6 (P10635 whole entry): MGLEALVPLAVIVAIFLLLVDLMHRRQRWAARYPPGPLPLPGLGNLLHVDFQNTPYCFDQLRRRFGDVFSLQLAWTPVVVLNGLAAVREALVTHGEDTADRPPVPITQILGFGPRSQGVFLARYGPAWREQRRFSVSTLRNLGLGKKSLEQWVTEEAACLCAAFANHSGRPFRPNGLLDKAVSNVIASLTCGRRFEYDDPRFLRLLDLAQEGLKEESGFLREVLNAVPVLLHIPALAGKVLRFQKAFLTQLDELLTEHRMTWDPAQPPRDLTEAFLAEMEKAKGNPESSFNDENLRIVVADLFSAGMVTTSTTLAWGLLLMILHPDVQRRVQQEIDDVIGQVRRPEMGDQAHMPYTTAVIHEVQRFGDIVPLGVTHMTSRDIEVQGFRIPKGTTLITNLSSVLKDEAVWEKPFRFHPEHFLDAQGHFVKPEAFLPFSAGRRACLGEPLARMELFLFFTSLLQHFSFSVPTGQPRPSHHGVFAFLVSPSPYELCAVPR
Chain of CYP3A4 (P08684 whole entry): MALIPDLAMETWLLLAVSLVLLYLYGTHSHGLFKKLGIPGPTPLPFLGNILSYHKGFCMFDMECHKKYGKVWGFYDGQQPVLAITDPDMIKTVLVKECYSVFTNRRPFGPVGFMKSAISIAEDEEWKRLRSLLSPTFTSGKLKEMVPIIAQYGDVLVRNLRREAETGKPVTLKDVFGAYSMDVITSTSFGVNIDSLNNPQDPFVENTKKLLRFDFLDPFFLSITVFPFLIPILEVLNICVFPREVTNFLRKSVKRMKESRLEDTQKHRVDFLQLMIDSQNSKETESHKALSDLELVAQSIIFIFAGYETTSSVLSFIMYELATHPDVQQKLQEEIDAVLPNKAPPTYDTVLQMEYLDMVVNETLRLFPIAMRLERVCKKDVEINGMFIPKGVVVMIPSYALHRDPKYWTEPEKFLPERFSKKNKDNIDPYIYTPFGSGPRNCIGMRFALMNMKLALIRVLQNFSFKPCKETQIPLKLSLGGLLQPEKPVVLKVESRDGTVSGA
Chain of CYP2C9 (P11712 whole entry, canonical isoform): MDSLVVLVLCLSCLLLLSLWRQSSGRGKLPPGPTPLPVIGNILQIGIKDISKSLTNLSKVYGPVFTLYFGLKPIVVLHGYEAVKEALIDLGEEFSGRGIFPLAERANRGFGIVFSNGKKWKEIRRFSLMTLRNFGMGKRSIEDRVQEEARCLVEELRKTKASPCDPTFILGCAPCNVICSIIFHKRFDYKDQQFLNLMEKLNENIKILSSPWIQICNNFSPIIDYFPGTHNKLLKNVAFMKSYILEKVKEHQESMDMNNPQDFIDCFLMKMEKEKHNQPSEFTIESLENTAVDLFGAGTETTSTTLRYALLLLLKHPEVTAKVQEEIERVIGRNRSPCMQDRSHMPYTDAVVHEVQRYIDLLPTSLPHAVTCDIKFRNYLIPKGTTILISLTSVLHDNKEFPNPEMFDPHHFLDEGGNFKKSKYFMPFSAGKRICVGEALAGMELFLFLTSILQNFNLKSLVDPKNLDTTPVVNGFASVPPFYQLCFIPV

What is called efflux ratio is the permeability from basolateral to apical divided by that in the opposite direction, in the common usage. In general, pIC50 refers to the IC50 on a negative log10 scale, so that one unit is a factor of ten. The term inhibition denotes the percentage by which the read-out fell short of the control. What is called Cmax is the maximum level reached in the sampled fluid or tissue. In general, pKi refers to the Ki on a negative log10 scale, so that one unit is a factor of ten. In general, logP refers to the decadic logarithm of the partition coefficient of the neutral form, usually between octanol and water. In general, AUC(0-t) refers to exposure summed from dosing to a finite time, without extrapolation to infinity. One may read the logD as the decadic logarithm of the distribution of all forms, ionised or not, between an organic phase and buffer at a given pH. On to `CCC[C@H](c1nc2ccncc2c(=O)n1CC)N1CCN[C@H](C)C1`, for which the efflux ratio in series [1] stood at 5.4. The compound also had a pIC50 in [2] below 5.00. The inhibition at 1 µM in series [3], in [5], in series [17] and in [18] was below 50% in each case. Also, in series [4], the peak level (Cmax) was 3070 ng/mL. Besides, the microsomal CLint at 1 µM in series [6] came out at 3.9 µL/min/mg; in [9] it was 2.6 µL/min/mg; in series [13] it was 4.1 µL/min/mg. The Papp in [7] came to 4.3 ×10⁻⁶ cm/s. In [8], the inhibition at 0.5 h, 1 µM is 46%. In addition, in [10], the negative logarithm of the Ki (pKi) is 8.22. In series [11], this compound showed a logP of 2.22. Besides, in series [12], the exposure AUC(0-t) at 24 h is 8050 ng·h/mL. Moreover, the values for the Activity result in [14] and in [16] were “Non-Toxic” and 69%, respectively. The compound also yielded a logD in series [15] of 0.49.
